In data set [1] the target is T1, Calpain-1 catalytic subunit (Homo sapiens, UniProt P07384).
T1 sequence (P07384 whole entry): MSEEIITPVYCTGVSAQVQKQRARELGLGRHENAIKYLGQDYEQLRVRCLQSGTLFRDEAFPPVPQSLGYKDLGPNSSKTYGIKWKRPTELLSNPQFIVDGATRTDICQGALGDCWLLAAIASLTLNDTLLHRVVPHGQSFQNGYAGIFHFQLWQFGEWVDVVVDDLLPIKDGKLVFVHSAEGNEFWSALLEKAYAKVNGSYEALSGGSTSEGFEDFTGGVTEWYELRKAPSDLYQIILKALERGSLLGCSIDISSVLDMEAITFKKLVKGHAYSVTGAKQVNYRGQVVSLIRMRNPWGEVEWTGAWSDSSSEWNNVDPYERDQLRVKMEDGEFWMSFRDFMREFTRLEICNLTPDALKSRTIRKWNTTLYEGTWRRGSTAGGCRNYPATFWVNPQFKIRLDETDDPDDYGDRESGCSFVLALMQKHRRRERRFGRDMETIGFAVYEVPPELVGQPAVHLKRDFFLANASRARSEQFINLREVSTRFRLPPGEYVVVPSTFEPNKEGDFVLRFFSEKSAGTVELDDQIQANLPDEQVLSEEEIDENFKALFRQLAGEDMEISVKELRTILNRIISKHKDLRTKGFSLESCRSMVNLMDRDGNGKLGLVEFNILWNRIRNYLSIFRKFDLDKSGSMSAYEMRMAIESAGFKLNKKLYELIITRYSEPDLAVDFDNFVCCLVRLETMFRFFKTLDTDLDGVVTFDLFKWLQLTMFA
Description: Inhibition of human erythrocyte calpain 1 using Suc-Leu-Tyr-AMC as substrate by fluorescence assay.

A short description of data set [2]: Inhibition of calpain in rat hippocampal slices assessed as reduction in NMDA-induced intracellular spectrin cleavage. It is filed as cell-based. The method in brief:
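Rat hippocampal slice cultures were challenged with NMDA. The read-out was prevention of intracellular spectrin cleavage, and IC50 values were derived.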

A short description of data set [3]: Intrinsic clearance in cynomolgus monkey liver cytosol at 0.5 uM measured after 15 mins in presence of NADPH by spectrometric method. To be noted: read-out: CLH. It is filed as ADME, subcellular, Macaca fascicularis. The method in brief:
(§1)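 Test compound incubated with monkey or human liver cytosol and percent parent lost over time followed. Intrinsic clearance calculated from this depletion, in µL/min/mg; ranges adjusted to hepatic plasma flow of the species.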

Data set [4] is described as follows: Intrinsic clearance in human liver cytosol at 0.5 uM measured after 15 mins in presence of NADPH by spectrometric method. To be noted: read-out: CLH. It is filed as ADME, subcellular. The method in brief: as §1
A short description of data set [5]: Clearance in rat hepatocytes. It is filed as ADME, cell-based, Hepatocyte.
Data set [6] in a line: Clearance in human hepatocytes. In kind it is ADME, cell-based, Hepatocyte.

pIC50, pKi: −log10 of the molar value.

In data set [1], `C=CCNC(=O)C(=O)C(Cc1ccccc1)NC(=O)c1cccnc1-n1ccc(-c2ccccc2)n1` (stereo not given) showed a pKi of 6.33.
The same measure, in the same setting: under `CCCNC(=O)C(=O)C(Cc1ccccc1)NC(=O)c1cccnc1-n1ccc(-c2ccccc2)n1` (stereo not given) stands 6.32.
With `CONC(=O)C(=O)C(Cc1ccccc1)NC(=O)c1cccnc1-n1ccc(-c2ccccc2)n1` (stereo not given), the pKi in data set [1] was 6.92. For the same compound, the pIC50 in data set [2] is 5.67.
`O=C(NOC1CCCC1)C(=O)C(Cc1ccccc1)NC(=O)c1cccnc1-n1ccc(-c2ccccc2)n1` (stereo not given): in data set [1], the pKi was 6.92.
Compound `O=C(NC1CCC1)C(=O)C(Cc1ccccc1)NC(=O)c1cccnc1-n1ccc(-c2ccccc2)n1` (stereo not given) gave a pKi in data set [1] of 6.31.
In data set [1], `O=C(NCc1nc2ccccc2o1)C(=O)C(Cc1ccccc1)NC(=O)c1cccnc1-n1ccc(-c2ccccc2)n1` (stereo not given) had a pKi of 6.68.
Regarding `CCNC(=O)C(=O)C(Cc1ccccc1)NC(=O)c1cccnc1-n1ccc(-c2ccccc2)n1` (stereo not given), the pKi in data set [1] was 6.16.
With `O=C(NCCc1ccccc1)C(=O)C(Cc1ccccc1)NC(=O)c1cccnc1-n1ccc(-c2ccccc2)n1` (stereo not given), the pKi in data set [1] was 6.48.
For the compound `C=CCONC(=O)C(=O)C(Cc1ccccc1)NC(=O)c1cccnc1-n1ccc(-c2ccccc2)n1` (stereo not given), in data set [1], the pKi is 6.73.
On to `CNC(=O)C(=O)C(Cc1ccccc1)NC(=O)c1cccnc1-n1ccc(-c2ccccc2)n1` (stereo not given), for which the pKi in data set [1] was 6.42.
In turn, `O=C(NC1CC1)C(=O)C(Cc1ccccc1)NC(=O)c1cccnc1-n1ccc(-c2ccccc2)n1` (stereo not given) had a pKi in data set [1] of 6.69. Besides, the pIC50 in data set [2] is 6.12.
In the case of `CN(C)CCONC(=O)C(=O)C(Cc1ccccc1)NC(=O)c1cccnc1-n1ccc(-c2ccccc2)n1` (stereo not given), the pKi in data set [1] was 5.97.
The same measure, in the same setting: next, `CCCONC(=O)C(=O)C(Cc1ccccc1)NC(=O)c1cccnc1-n1ccc(-c2ccccc2)n1` (stereo not given): 7.12; `CC(C)ONC(=O)C(=O)C(Cc1ccccc1)NC(=O)c1cccnc1-n1ccc(-c2ccccc2)n1` (stereo not given): 6.66.
The same measure, in the same setting: under `N#CCNC(=O)C(=O)C(Cc1ccccc1)NC(=O)c1cccnc1-n1ccc(-c2ccccc2)n1` (stereo not given) stands 6.02; under `O=C(NOCC1CC1)C(=O)C(Cc1ccccc1)NC(=O)c1cccnc1-n1ccc(-c2ccccc2)n1` (stereo not given), 7.05.
On the same count and under the same terms, next, `O=C(NC1CCCC1)C(=O)C(Cc1ccccc1)NC(=O)c1cccnc1-n1ccc(-c2ccccc2)n1` (stereo not given): 5.87; `O=C(NCc1ccccc1)C(=O)C(Cc1ccccc1)NC(=O)c1cccnc1-n1ccc(-c2ccccc2)n1` (stereo not given): 6.96.
In data set [1], `O=C(NCC1CC1)C(=O)C(Cc1ccccc1)NC(=O)c1cccnc1-n1ccc(-c2ccccc2)n1` (stereo not given) gave a pKi of 6.26.
Consider `CCONC(=O)C(=O)C(Cc1ccccc1)NC(=O)c1cccnc1-n1ccc(-c2ccccc2)n1` (stereo not given), for which the microsomal CLint at […], 0.5 µM in data set [3] and in data set [4] was < 1 µL/min/mg each time. Moreover, the pKi in data set [1] was 6.96. Besides, the CLH in data set [5] was determined as 32 µL/min/mg; in data set [6], 10 µL/min/mg.
`CC1(NC(=O)C(=O)C(Cc2ccccc2)NC(=O)c2cccnc2-n2ccc(-c3ccccc3)n2)CC1` (stereo not given): the pKi in data set [1] was < 5.30.
For `O=C(NOC1CCC1)C(=O)C(Cc1ccccc1)NC(=O)c1cccnc1-n1ccc(-c2ccccc2)n1` (stereo not given), the pKi in data set [1] is 6.82.
Still for that read-out and setting: under `CC(C)NC(=O)C(=O)C(Cc1ccccc1)NC(=O)c1cccnc1-n1ccc(-c2ccccc2)n1` (stereo not given) stands 5.59; under `O=C(NOCCN1CCOCC1)C(=O)C(Cc1ccccc1)NC(=O)c1cccnc1-n1ccc(-c2ccccc2)n1` (stereo not given), 6.58.

These data come from ChEMBL document CHEMBL4251698, “Mitigating the Metabolic Liability of Carbonyl Reduction: Novel Calpain Inhibitors with P1' Extension” (ACS Med Chem Lett, 2018).
